Some results are limits rather than exact numbers.

For data set [1], the species on record is Mus musculus. Nature of the data set: The compound was evaluated for the mouse active Arthus (MAA) reaction activity expressed as inhibitory dose. The class given is functional. Particulars: read-out: ID50 (the source's name). The essentials: (§1)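 CD-1 mice were sensitized ip with a 1:1 Freund's complete adjuvant emulsion containing BSA in saline, 5 weeks before challenge. Compound was suspended in 1% Na CMC in pyrogen-free saline and given as one ip or oral dose 1 h before skin challenge with BSA. Screening doses were 150 mg/kg ip and 300 mg/kg po, with some at 75 or 50 mg/kg ip. Lesions were excised 3.5 h after challenge and weighed against controls.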

For data set [2], the system named is Mus musculus. Nature of the data set: Inhibition of Mouse active Arthus (MAA) reaction activity was determined for peroral dose of 300 mg/kg in mouse; 31-40%. The class given is functional. Particulars: route oral.
The test system of data set [3] is Mus musculus. Description: Inhibition of Mouse Active Arthus reaction following 150 mg/Kg i.p.; 41-60% inhibition. Particulars: Mus musculus, ip. The class given is functional.
Data set [4] relates to Cavia porcellus. Nature of the data set: The compound was evaluated for the delayed hypersensitivity skin reaction (DHSR) activity after subcutaneous administration; 11/27.
In data set [5] the test system is Cavia porcellus. Nature of the data set: Tested in delayed hypersensitivity skin reaction (DHSR) after subcutaneous administration, activity reported as percent inhibition of erythema/induration of lesion; 18/50. The class given is functional.
Data set [6] can be described thus: Acute toxicity as LD50 value was determined in mice administered intraperitoneally. The class given is organism-based. Conditions: mouse, in vivo, ip.
Data set [7] can be described thus: Acute toxicity as LD50 value was determined in mice administered orally. The class given is organism-based. Particulars: mouse, in vivo, po.
Data set [8] has as its system Mus musculus. Description: The compound was evaluated for the mouse active Arthus (MAA) reaction activity expressed as inhibitory dose after ip administration. The class given is functional. Conditions: read-out: ID50 (the source's name). The essentials: as §1
The subject of data set [9] is Mus musculus. Nature of the data set: The compound was evaluated for the mouse active Arthus (MAA) reaction activity expressed as inhibitory dose after oral administration. The class given is functional. Particulars: read-out: ID50 (the source's name). The essentials: as §1
In data set [10] the test system is Mus musculus. Description: Inhibition of Mouse active Arthus (MAA) reaction activity was determined for peroral dose of 300 mg/kg in mouse; 21-30%. The class given is functional. Particulars: route oral.
The test system of data set [11] is Mus musculus. Description: Mouse active Arthus (MAA) reaction activity was determined for an ip dose of 150 mg/kg in mouse. The class given is functional. Particulars: route intraperitoneal.
A short description of data set [12]: Therapeutic ratio was determined for intraperitoneal administration. The class given is ADME. Conditions: ip; read-out: TR.
Data set [13] in a line: Therapeutic ratio was determined for peroral administration. Conditions: po; read-out: TR.
Data set [14] has as its system Cavia porcellus. Description: Tested in delayed hypersensitivity skin reaction (DHSR) after subcutaneous administration, activity reported as percent inhibition of erythema/induration of lesion; 5/2. The class given is functional. The essentials:
(§2)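 Male Hartley guinea pigs were sensitized with Mycobacterium tuberculosis in Freund's incomplete adjuvant, injected into each hind footpad and subcutaneously at the neck. After 3 weeks, 1.2 μg PPD was given intradermally. Compound in sesame oil was given sc, 3 animals per group, 30 min before and 5 h after PPD; screening dose 50 mg/kg.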

The subject of data set [15] is Mus musculus. Description: Inhibition of Mouse active Arthus (MAA) reaction activity was determined for an ip dose of 150 mg/kg in mouse; 21-30%. The class given is functional. Conditions: route intraperitoneal.
Data set [16] concerns Cavia porcellus. Nature of the data set: Tested in delayed hypersensitivity skin reaction (DHSR) after subcutaneous administration, activity reported as percent inhibition of erythema/induration of lesion; 19/23. The class given is functional.
Data set [17] relates to Mus musculus. Description: The compound was evaluated for the mouse active Arthus (MAA) reaction activity for an ip screening dose of 75 mg/kg in mouse. The class given is functional. Particulars: route intraperitoneal. The essentials:
as §1

Data set [18] concerns Mus musculus. Description: The compound was evaluated for the mouse active Arthus (MAA) reaction activity for peroral screening dose of 150 mg/kg in mouse. The class given is functional. Conditions: route oral.
Data set [19] has as its system Cavia porcellus. Nature of the data set: The compound was evaluated for the delayed hypersensitivity skin reaction (DHSR) activity after subcutaneous administration; 1/0.
The test system of data set [20] is Mus musculus. Description: Mouse active Arthus (MAA) reaction activity was determined for an ip dose of 150 mg/kg in mouse; 31-40%. The class given is functional. Conditions: route intraperitoneal.
Data set [21] deals with Cavia porcellus. Nature of the data set: The compound was evaluated for the delayed hypersensitivity skin reaction (DHSR) activity after subcutaneous administration; 8/1.
For data set [22], the system named is Cavia porcellus. Description: Tested in delayed hypersensitivity skin reaction (DHSR) after subcutaneous administration, activity reported as percent inhibition of erythema/induration of lesion; 4/22. The class given is functional. The essentials: as §2
Data set [23] concerns Cavia porcellus. Description: Tested in delayed hypersensitivity skin reaction (DHSR) after subcutaneous administration, activity reported as percent inhibition of erythema/induration of lesion; 7/17. The class given is functional. The essentials: as §2
Data set [24] relates to Cavia porcellus. Description: The compound was evaluated for the delayed hypersensitivity skin reaction (DHSR) activity after subcutaneous administration; 12/21.
The subject of data set [25] is Cavia porcellus. Description: Tested in delayed hypersensitivity skin reaction (DHSR) after subcutaneous administration, activity reported as percent inhibition of erythema/induration of lesion; 7/1. The class given is functional. The essentials: as §2
The subject of data set [26] is Mus musculus. Nature of the data set: Inhibition of Mouse active Arthus (MAA) reaction activity was determined for peroral screening dose of 150 mg/kg in mouse; 21-30%. The class given is functional. Conditions: route oral.
Data set [27] has as its system Mus musculus. Description: Mouse active Arthus (MAA) reaction was determined value for oral administration.

As to `CN1CCN(CCCN2N=C3/C(=C/c4ccc([S+](C)[O-])cc4)CSCC3C2c2ccc([S+](C)[O-])cc2)CC1.O=C(O)/C=C\C(=O)O` (stereo not drawn), the ED50 in the data set listed under Mus musculus [1] turned out to be 190 mg/kg. For the same compound, the inhibition in vivo at 300 mg/kg in the data set on Mus musculus [2] worked out at 31%. Moreover, in the data set on Mus musculus [3], the inhibition in vivo at 150 mg/kg was 41%. This compound gave an Activity with Cavia porcellus [4] of 11.

As to `COc1ccc(/C=C2\CS(=O)(=O)CC3C2=NN(CCCN2CCN(C)CC2)C3c2ccc(OC)cc2)cc1.O=C(O)/C=C\C(=O)O` (stereo not drawn), in the data set on Cavia porcellus [5], the Activity is 18. For the same compound, the LD50 is 280 mg/kg in data set [6] and > 1200 mg/kg in [7]. The results for the ED50 in the data set on Mus musculus [8], with Mus musculus [9] and in the data set listed under Mus musculus [1] were 30 mg/kg, 234 mg/kg and 30 mg/kg, respectively. Also, the inhibition in vivo at 300 mg/kg in the data set with Mus musculus [10] came out at 21%. Besides, in the data set on Mus musculus [11], the inhibition in vivo at 150 mg/kg is > 60%. Besides, the selectivity ratio in data set [12] was 9.6; in data set [13], > 5.1.

Take `CC(C)n1nc(-c2cccc(C(F)(F)F)c2)c2c1/C(=C/c1cccc(C(F)(F)F)c1)CS(=O)(=O)C2`: the Activity in the data set on Cavia porcellus [14] is given as 5. Also, in the data set on Mus musculus [15], 150 mg/kg produced 21% inhibition in vivo.

Turning to `Cc1ccc(/C=C2\CS(=O)(=O)Cc3c(-c4ccc(C)cc4)nn(CC(F)(F)F)c32)cc1`, the Activity in the data set on Cavia porcellus [16] is given as 19. For the same compound, the inhibition in vivo at 75 mg/kg with Mus musculus [17] was > 60%. Besides, the inhibition in vivo at 150 mg/kg in the data set on Mus musculus [18] was < 20%.

In the data set with Mus musculus [15], `CCCN1N=C2/C(=C/c3ccccc3)CSCC2C1c1ccccc1` (stereo not drawn) had an inhibition in vivo at 150 mg/kg of 21%. Further, the Activity in the data set with Cavia porcellus [19] was determined as 1.

In the data set on Mus musculus [20], `C#CCN1N=C2/C(=C/c3cccc(C(F)(F)F)c3)CS(=O)(=O)CC2C1c1cccc(C(F)(F)F)c1` (stereo not drawn) displayed an inhibition in vivo at 150 mg/kg of 31%. In the data set on Cavia porcellus [21], the Activity is 8.

Consider `CC(C)N1N=C2/C(=C/c3cccc(C(F)(F)F)c3)CS(=O)(=O)CC2C1c1cccc(C(F)(F)F)c1` (stereo not drawn), for which the Activity in the data set with Cavia porcellus [22] was 4. Besides, the inhibition in vivo at 150 mg/kg in the data set with Mus musculus [20] is 31%.

In the case of `CCCN1N=C2/C(=C/c3ccccc3C)CS(=O)(=O)CC2C1c1ccccc1C` (stereo not drawn), the Activity in the data set with Cavia porcellus [23] is given as 7. The compound further returned an inhibition in vivo at 150 mg/kg with Mus musculus [15] of 21%.

Turning to `CCCN1N=C2/C(=C/c3cccc(C(F)(F)F)c3)CSCC2C1c1cccc(C(F)(F)F)c1` (stereo not drawn), the inhibition in vivo at 150 mg/kg in the data set with Mus musculus [20] amounted to 31%. In the data set with Cavia porcellus [24], this compound showed an Activity of 12.

Regarding `CCCN1N=C2/C(=C/c3ccc(C(C)(C)C)cc3)CS(=O)(=O)CC2C1c1ccc(C(C)(C)C)cc1` (stereo not drawn), the Activity in the data set on Cavia porcellus [25] amounted to 7. Besides, in the data set with Mus musculus [26], at 150 mg/kg the inhibition in vivo was 21%.

On to `CC(C)Cc1ccc(C(C)C(=O)O)cc1` (stereo not drawn) [IBUPROFEN], for which, in data set [13], the selectivity ratio turned out to be 3.4. The compound further registered an ID50 in the data set with Mus musculus [27] of 494 mg/kg.

By inhibition in vivo is commonly meant how much of the control response was suppressed. A low value points to a weak effect. The term LD50 denotes the dose expected to kill half of the subjects tested. Lower therefore signals a more toxic substance.

(Values after ChEMBL document CHEMBL1122142, “Synthesis and antiinflammatory activity of hexahydrothiopyrano[4,3-c]pyrazoles and related analogues” (J Med Chem, 1982).)
